Data as given in ChEMBL document CHEMBL3872208, “Synthesis and pharmacological characterization of novel N-(trans-4-(2-(4-(benzo[d]isothiazol-3-yl)piperazin-1-yl)ethyl)cyclohexyl)amides as potential multireceptor atypical antipsychotics” (Eur J Med Chem, 2016).
Active and inactive are the calls of the source. No cut-off for these calls is given here.

Columns and labels:
[1] = system: CHO; test: Selectivity ratio of Ki for displacement of [3H]spiperone from recombinant human D2L receptor expressed in CHO cell membranes to Ki for displacement of [3H]methyl-spiperone from recombinant human D3 receptor expressed in CHO cell membranes
How it was run: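 D2L binding: CHO membranes (16 µg protein) with 0.3 nM [3H]methyl-spiperone in 50 mM Tris-HCl pH 7.4, 120 mM NaCl, 10 mM MgCl2, 1 mM EDTA, with butaclamol for nonspecific binding. D3 binding: membranes (8 µg) with 0.3 nM [3H]methyl-spiperone in the same Tris buffer with 5 mM KCl, 5 mM MgCl2, 5 mM EDTA, with (+)butaclamol for nonspecific binding. Both run 60 min at 22 °C, then GF/B filtration. Ki by Cheng–Prusoff; ratio is D2 Ki/D3 Ki.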

[2] = biological target: D(2) dopamine receptor (Homo sapiens, UniProt P14416); test: Displacement of [3H]spiperone from recombinant human D2L receptor expressed in CHO cell membranes after 60 mins by scintillation counting method
D(2) dopamine receptor, sequence (P14416 whole entry): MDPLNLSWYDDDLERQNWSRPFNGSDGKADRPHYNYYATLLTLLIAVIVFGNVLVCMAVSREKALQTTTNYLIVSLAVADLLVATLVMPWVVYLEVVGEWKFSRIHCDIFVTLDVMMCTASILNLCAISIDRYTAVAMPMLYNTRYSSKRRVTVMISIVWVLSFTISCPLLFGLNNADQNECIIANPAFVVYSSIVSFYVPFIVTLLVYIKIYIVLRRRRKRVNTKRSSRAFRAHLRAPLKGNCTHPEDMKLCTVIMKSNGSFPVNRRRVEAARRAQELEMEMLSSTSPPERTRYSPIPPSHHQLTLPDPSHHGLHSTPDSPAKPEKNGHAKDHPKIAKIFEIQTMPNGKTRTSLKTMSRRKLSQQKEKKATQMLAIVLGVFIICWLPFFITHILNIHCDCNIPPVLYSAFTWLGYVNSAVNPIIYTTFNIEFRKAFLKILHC

[3] = biological target: D(3) dopamine receptor (Homo sapiens, UniProt P35462); test: Displacement of [3H]methyl-spiperone from recombinant human D3 receptor expressed in CHO cell membranes after 60 mins by scintillation counting method
D(3) dopamine receptor, sequence (P35462 whole entry): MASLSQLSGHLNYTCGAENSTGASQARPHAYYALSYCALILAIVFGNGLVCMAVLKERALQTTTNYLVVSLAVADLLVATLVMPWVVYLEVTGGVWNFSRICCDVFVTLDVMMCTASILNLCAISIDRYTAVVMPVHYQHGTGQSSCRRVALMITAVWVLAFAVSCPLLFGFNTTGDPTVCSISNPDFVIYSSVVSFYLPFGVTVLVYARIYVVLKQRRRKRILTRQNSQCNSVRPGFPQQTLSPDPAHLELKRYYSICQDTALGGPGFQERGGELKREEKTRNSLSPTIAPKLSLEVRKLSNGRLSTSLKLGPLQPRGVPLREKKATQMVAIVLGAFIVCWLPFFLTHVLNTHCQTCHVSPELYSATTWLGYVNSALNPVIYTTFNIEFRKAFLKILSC

[4] = biological target: T1, 5-hydroxytryptamine receptor 1A (Homo sapiens, UniProt P08908); test: Displacement of [3H]8-OH-DPAT from recombinant human 5-HT1A receptor expressed in HEK293 cell membranes after 60 mins by scintillation counting method
T1 sequence (P08908 whole entry): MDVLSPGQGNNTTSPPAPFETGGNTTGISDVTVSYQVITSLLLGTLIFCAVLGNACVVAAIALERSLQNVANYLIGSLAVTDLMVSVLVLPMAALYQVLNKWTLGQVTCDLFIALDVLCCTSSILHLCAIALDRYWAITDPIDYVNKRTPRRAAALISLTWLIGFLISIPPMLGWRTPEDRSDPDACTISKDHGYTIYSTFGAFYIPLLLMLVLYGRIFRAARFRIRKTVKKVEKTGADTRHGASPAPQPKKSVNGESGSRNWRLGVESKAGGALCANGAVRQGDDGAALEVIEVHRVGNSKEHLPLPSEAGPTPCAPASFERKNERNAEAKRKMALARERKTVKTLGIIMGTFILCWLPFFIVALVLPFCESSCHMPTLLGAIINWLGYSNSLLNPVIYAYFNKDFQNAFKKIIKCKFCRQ

[5] = biological target: 5-hydroxytryptamine receptor 2A (Homo sapiens, UniProt P28223); test: Displacement of [3H]ketanserin from recombinant human 5-HT2A receptor expressed in HEK293 cell membranes after 60 mins by scintillation counting method
5-hydroxytryptamine receptor 2A, sequence (P28223 whole entry): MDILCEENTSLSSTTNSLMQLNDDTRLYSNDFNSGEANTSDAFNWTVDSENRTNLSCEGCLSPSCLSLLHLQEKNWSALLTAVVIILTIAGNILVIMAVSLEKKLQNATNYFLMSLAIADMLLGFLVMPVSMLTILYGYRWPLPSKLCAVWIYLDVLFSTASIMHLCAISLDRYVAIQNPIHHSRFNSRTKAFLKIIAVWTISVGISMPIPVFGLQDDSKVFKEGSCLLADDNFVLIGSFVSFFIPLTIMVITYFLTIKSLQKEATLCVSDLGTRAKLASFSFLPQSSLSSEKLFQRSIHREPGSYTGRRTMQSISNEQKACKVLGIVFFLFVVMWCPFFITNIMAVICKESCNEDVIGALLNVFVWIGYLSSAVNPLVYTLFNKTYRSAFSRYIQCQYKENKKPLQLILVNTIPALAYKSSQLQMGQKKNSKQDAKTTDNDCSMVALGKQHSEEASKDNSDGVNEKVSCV

[6] = Stability of compound; format: physicochemical
[7] = system: Rattus norvegicus; test: Reversal of PCP-induced hyperlocomotion activity in ip dosed Sprague-Dawley rat pretreated for 10 mins followed by PCP challenge measured after […]; format: functional, organism-based
[8] = system: Rattus norvegicus; test: Antipsychotic activity in Sprague-Dawley rat assessed as inhibition of conditioned avoidance behavior at 1.0 to 2.0 mg/kg, ip administered as single dose measured after 1 hr; format: functional, organism-based
How it was run: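 Male SD rats (150–180 g, 6 per group) trained in automated shuttle-boxes; only rats exceeding 80% avoidance were used. Single i.p. dose of 1.0 or 2.0 mg/kg given 1 h before a 20-trial session. Read-out is percentage of avoidance (mean ± SEM, n = 6), compared with the vehicle group.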

[9] = biological target: T2, Muscarinic acetylcholine receptor M1 (Homo sapiens, UniProt P11229); test: Displacement of [3H]pirenzepine from recombinant human M1 receptor expressed in CHO cell membranes at 1 uM after 60 mins by scintillation counting method relative to control; conditions: CHO cell membranes expressing recombinant human M1 receptor, probe [3H]pirenzepine
T2 sequence (P11229 whole entry): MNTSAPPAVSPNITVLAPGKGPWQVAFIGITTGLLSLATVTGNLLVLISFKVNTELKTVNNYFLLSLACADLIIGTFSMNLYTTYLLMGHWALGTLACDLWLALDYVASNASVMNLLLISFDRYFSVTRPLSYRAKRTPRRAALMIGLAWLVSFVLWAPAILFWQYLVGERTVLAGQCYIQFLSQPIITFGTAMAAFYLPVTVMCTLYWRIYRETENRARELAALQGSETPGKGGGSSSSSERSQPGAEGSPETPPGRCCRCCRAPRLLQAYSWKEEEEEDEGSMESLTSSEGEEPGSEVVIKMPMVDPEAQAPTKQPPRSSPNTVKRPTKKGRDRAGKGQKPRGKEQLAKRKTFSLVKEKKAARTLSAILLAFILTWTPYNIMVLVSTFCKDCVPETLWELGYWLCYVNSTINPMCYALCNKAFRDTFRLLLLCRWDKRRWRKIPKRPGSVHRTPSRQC
How it was run: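 Nonspecific binding defined with […]. Filtered on PEI-soaked GF/B and scintillation counted. Expressed as percent inhibition of control specific binding at a single test concentration.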

[10] = system: Rattus norvegicus; test: Toxicity in Sprague-Dawley rat assessed as cataleptogenic effect by measuring time spent in cataleptic position at 1 to 10 mg/kg, po measured after 0.5 to 2 hrs; format: organism-based; conditions: in vivo
How it was run: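 Male SD rats (180–250 g, n = 7) dosed orally at 1.0, 3.0 or 10.0 mg/kg. Forepaws placed on a bar 0.9 cm in diameter, 11 cm high, at 30, 60 and 120 min after dosing. Time held is expressed as a percentage of the 60 s maximum (mean ± SEM).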

[11] = system: Rattus norvegicus; test: Cognitive enhancement effect in Sprague-Dawley rat assessed as reversal of PCP-impaired performance by measuring increase in time spent exploring novel object in comparison to familiar object at 0.1 mg/kg, po administered 60 mins prior to test by novel object recognition assay

Compound `CCOC(=O)N[C@H]1CC[C@H](CCN2CCN(c3nsc4ccccc34)CC2)CC1` has a Ratio Ki [1] of 12.2, a Ki [2] of 0.71 nM and a Ki [3] of 0.058 nM. The Ki [4] was 0.2 nM, the Ki [5] was 0.53 nM and the Stability [6] was “Unstable”.
In the case of `CN(C)C(=O)N[C@H]1CC[C@H](CCN2CCN(c3cccc(Cl)c3Cl)CC2)CC1` [CARIPRAZINE], the Activity [7] is reported as “Dose-dependent effect”, the inhibition [8] is reported as “Active” and the inhibition at 1 h, 1 µM [9] is reported as < 20%. The Activity [10] was “Non-Toxic” and the Activity [11] was “Active”.
